Broadly, the Ki is a dissociation constant, usually derived from enzyme kinetics or from competition with a known ligand. A higher Ki goes with a looser hold on the target. In general, EC50 refers to the concentration at which the effect is half-maximal. Read a low EC50 as higher potency in that assay.

The source made the active and inactive calls. No cut-off for these calls is given here.

For assay [1], the target named is 5-hydroxytryptamine receptor 2A (Homo sapiens) (UniProt P28223). As to the kind of experiment: Binding affinity to 5HT-2A receptor (unknown origin) at 10 uM.
For assay [2], the target named is T1, Peroxisome proliferator-activated receptor gamma (Homo sapiens) (UniProt P37231).
T1 sequence (whole entry): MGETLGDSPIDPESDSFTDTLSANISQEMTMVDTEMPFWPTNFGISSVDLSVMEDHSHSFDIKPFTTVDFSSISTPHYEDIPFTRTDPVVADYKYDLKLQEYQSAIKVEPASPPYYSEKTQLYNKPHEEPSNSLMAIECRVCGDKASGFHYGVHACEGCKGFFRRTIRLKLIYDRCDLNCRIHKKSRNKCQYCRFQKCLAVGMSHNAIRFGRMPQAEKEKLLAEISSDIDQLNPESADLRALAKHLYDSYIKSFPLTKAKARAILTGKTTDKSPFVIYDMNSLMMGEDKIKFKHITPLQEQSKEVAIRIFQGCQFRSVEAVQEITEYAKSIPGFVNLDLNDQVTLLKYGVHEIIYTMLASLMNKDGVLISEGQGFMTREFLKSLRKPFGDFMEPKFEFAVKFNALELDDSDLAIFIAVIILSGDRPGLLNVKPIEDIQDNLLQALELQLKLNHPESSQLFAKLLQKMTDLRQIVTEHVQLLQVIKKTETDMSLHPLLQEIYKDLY
As to the kind of experiment: Binding affinity to PPARgamma (unknown origin) at 10 uM.

Assay [3] addresses 5-hydroxytryptamine receptor 2B (Homo sapiens) (UniProt P41595). Nature of the assay: Binding affinity to 5HT-2B receptor (unknown origin) at 10 uM.
For the next assay, the species on record is Homo sapiens. Nature of the assay: Selectivity ratio of Ki for human melatonin receptor-1 to Ki for human melatonin receptor-2.
The nature of assay [4]: Induction of primary neuronal stem cell differentiation derived from subgranular zone of dentate gyrus of Wistar rat hippocampus assessed as upregulation of TuJ1 expression incubated for 7 days followed by 48 hrs incubation in presence of serum and absence of EGF by DAPI staining-based fluorescence microscopic analysis. Conditions: Primary neuron. It is filed as functional, tissue-based. In a few lines:
(§1)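 Neurospheres came from the SGZ of the dentate gyrus of adult male Wistar rats (8-12 weeks). They were grown in DMEM/F12 with 10 ng/mL EGF, 10 ng/mL FGF and B27. After 3 days, cultures were treated with compounds for 7 days. They were then plated on poly-L-lysine coverslips for 48 h with serum and without growth factors. Cells were immunostained for TuJ1 and MAP-2 with DAPI nuclei. Positive cells were counted by fluorescence microscopy in five NS per condition over three independent experiments. Untreated cultures gave basal values.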

The target in assay [5] is T2, 5-hydroxytryptamine receptor 1A (Homo sapiens) (UniProt P08908).
T2 sequence (whole entry): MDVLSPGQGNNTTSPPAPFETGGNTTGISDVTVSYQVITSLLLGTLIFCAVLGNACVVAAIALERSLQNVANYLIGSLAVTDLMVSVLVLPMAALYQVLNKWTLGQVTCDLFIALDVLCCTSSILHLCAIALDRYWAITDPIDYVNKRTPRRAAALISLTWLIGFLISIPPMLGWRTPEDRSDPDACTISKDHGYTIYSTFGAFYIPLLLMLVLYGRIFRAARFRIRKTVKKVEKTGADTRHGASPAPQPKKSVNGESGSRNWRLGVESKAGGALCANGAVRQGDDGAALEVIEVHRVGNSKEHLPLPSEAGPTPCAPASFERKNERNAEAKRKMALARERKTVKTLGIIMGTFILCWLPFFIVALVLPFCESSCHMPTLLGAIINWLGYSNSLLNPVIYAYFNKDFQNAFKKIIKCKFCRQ
Nature of the assay: Binding affinity to 5HT-1A receptor (unknown origin) at 10 uM.

Assay [6] deals with T3, Melatonin receptor type 1A (Homo sapiens, UniProt P48039). Nature of the assay: Displacement of 2-[125I]-iodomelatonin from human melatonin receptor-1 transfected in CHO cell membranes after 120 mins.
Assay [7] addresses T4, Retinoic acid receptor alpha (Homo sapiens) (UniProt P10276).
T4 sequence (whole entry): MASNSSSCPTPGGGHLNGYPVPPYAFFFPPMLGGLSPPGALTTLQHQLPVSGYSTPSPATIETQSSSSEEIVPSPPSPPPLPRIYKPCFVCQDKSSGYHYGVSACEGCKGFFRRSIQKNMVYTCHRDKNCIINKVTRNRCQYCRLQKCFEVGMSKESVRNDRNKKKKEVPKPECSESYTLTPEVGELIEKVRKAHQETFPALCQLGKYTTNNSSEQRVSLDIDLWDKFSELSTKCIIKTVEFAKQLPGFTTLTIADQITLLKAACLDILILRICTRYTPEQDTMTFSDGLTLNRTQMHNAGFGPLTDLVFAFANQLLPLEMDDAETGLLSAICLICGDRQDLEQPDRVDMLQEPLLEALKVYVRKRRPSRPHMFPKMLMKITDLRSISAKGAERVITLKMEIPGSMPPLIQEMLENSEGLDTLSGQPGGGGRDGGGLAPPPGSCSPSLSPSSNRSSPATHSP
Nature of the assay: Binding affinity to RARalpha (unknown origin) at 10 uM.

In assay [8] the target is Sodium-dependent serotonin transporter (Homo sapiens) (UniProt P31645). As to the kind of experiment: Binding affinity to SERT (unknown origin) at 10 uM.
Assay [9] addresses T3, Melatonin receptor type 1A. As to the kind of experiment: Agonist activity at human melatonin receptor-1 transfected in CHO cell membranes after 1 hr by GTPgammaS binding assay. The class given is functional.
Assay [10] addresses Cannabinoid receptor 2 (Homo sapiens) (UniProt P34972). Nature of the assay: Binding affinity to CB2 receptor (unknown origin) at 10 uM.
Assay [11] in a line: Induction of primary neuronal stem cell differentiation derived from subgranular zone of dentate gyrus of Wistar rat hippocampus assessed as upregulation of TuJ1 expression at 10 uM incubated for 7 days followed by 48 hrs incubation in presence of serum and absence of EGF by DAPI staining-based fluorescence microscopic analysis in presence of melatonin receptor antagonist luzindole. The class given is functional. Conditions: Primary neuron. A digest of the protocol:
as §1

The target in assay [12] is Cannabinoid receptor 1 (Homo sapiens) (UniProt P21554). Nature of the assay: Binding affinity to CB1 receptor (unknown origin) at 10 uM.
Assay [13] addresses T5, Melatonin receptor type 1B (Homo sapiens, UniProt P49286).
T5 sequence (P49286 whole entry): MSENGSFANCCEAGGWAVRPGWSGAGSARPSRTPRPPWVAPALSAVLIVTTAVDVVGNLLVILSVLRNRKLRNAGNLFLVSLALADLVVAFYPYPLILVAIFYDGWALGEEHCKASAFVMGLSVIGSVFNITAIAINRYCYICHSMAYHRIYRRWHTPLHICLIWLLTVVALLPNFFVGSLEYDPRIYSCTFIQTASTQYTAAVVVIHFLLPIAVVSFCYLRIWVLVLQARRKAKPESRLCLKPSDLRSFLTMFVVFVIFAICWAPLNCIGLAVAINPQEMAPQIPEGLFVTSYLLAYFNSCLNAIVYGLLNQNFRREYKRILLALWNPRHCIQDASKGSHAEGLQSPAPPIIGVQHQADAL
Nature of the assay: Displacement of 2-[125I]-iodomelatonin from human melatonin receptor-2 transfected in CHO cell membranes after 120 mins.

T3 sequence (P48039 whole entry): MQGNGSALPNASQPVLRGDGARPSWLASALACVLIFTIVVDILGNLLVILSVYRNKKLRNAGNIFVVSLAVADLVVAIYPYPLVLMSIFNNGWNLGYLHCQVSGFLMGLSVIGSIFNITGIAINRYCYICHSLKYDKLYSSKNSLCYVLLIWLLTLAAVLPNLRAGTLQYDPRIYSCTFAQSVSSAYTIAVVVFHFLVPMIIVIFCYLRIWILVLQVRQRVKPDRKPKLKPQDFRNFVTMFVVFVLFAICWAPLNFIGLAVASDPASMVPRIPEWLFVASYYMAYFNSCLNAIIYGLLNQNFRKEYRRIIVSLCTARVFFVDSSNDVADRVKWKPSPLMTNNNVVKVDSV
Sequence of Cannabinoid receptor 1 (Homo sapiens) (P21554 whole entry): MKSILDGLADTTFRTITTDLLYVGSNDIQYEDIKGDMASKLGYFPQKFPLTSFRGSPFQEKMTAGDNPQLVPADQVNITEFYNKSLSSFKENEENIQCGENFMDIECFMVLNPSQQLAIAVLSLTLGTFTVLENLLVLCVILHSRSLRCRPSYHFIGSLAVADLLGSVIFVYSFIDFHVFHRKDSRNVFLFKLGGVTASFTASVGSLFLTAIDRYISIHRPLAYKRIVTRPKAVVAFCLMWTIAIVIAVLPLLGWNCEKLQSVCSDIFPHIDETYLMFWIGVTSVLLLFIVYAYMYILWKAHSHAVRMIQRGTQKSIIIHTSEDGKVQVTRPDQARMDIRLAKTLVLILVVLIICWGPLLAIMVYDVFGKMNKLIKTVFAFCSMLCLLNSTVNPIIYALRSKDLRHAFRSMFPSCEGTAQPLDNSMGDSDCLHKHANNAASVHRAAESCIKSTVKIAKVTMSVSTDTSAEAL
Sequence of Sodium-dependent serotonin transporter (Homo sapiens) (P31645 whole entry, looked up): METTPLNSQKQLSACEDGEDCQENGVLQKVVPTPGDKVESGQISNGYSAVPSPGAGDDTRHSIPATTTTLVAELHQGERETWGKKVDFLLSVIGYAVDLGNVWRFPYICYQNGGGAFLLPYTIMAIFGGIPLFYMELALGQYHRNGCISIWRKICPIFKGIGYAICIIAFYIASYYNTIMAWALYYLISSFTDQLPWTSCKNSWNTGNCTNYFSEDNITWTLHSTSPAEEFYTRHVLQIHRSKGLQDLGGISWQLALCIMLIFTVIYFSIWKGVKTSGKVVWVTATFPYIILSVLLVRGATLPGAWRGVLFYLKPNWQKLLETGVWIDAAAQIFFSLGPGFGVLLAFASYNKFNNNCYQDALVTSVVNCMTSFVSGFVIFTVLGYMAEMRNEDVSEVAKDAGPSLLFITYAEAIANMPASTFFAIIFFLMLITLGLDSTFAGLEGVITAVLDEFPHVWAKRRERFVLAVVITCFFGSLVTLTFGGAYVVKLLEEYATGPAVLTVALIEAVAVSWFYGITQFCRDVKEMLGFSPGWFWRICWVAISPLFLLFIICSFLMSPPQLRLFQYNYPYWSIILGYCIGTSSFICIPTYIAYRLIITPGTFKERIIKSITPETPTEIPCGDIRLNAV
Sequence of Cannabinoid receptor 2 (Homo sapiens) (P34972 whole entry): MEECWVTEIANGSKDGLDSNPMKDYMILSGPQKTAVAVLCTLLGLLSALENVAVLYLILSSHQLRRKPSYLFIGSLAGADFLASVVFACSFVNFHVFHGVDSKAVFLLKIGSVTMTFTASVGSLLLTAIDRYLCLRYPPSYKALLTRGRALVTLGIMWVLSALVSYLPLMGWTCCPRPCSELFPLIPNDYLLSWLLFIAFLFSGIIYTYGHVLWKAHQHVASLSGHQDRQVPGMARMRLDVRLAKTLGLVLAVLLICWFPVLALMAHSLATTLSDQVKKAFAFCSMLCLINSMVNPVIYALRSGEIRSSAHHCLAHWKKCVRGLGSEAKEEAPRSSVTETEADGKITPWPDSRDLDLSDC
Sequence of 5-hydroxytryptamine receptor 2B (Homo sapiens) (P41595 whole entry): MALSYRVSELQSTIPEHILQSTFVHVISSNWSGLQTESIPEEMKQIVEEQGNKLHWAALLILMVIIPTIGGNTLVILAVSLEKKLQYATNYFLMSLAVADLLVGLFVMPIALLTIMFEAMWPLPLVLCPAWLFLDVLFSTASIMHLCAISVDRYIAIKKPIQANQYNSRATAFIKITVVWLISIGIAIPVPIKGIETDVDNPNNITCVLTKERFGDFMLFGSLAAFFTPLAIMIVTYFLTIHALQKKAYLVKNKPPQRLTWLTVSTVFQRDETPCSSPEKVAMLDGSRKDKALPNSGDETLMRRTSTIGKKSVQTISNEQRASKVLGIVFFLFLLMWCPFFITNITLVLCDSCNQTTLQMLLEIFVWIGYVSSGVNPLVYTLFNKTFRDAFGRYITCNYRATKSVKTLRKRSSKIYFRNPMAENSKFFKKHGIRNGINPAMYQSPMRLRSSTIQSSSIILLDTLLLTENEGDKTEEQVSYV
Sequence of 5-hydroxytryptamine receptor 2A (Homo sapiens) (P28223 whole entry): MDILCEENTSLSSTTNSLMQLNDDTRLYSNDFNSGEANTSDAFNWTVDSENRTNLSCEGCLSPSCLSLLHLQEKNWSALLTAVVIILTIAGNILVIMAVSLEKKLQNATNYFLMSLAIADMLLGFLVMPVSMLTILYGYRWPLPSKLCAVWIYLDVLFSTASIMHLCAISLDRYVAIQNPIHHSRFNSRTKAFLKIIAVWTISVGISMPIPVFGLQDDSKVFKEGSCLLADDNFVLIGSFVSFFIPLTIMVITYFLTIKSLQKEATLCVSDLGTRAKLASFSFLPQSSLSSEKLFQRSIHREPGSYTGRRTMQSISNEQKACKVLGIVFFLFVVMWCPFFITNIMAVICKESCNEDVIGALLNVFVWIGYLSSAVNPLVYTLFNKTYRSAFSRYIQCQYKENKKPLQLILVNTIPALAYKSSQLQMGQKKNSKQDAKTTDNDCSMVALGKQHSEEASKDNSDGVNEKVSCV

Regarding `COc1ccc2[nH]cc(CCc3nnc(C)o3)c2c1`, the outcome in assay [1], in [2], in assay [3], in assay [5], in assay [7] and in [8] was inactive. In addition, the result in assay [10], in assay [11] and in assay [12] was inactive. Also, the Ratio Ki in the assay filed under Homo sapiens is 3.6. Further, the Activity result in assay [4] was “Dose-dependent effect”. For the same compound, the inhibition constant Ki stood at 709 nM in assay [6] and 190 nM in assay [13]. The same compound displayed a concentration for a half-maximal effect (EC50) in assay [9] of 961 nM.

(Values after ChEMBL document CHEMBL3580567 (J Med Chem, 2015).)
